Most compounds without a hit are left out; they make up all but 1.6% or so of the library.
NR2E3 ag-1: agonists of human NR2E3 nuclear receptor. Q9Y5X4. 360,000 tested, 0.35% active. CHO-S Gal4-NCOR/VP16-NR2E3 two-hybrid, luciferase. inhibition of corepressor binding, % at 3.98 µM;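 active = inhibition above the mean of all tested compounds plus 3 SD, cut at about 70% in these data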;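 also: 0% = DMSO with NR2E3 transfected cells and 100% = cells lacking NR2E3 construct; higher means lower luciferase signal from less NR2E3 corepressor binding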
Target sequence (Q9Y5X4 whole entry, looked up, the tested form may be a part): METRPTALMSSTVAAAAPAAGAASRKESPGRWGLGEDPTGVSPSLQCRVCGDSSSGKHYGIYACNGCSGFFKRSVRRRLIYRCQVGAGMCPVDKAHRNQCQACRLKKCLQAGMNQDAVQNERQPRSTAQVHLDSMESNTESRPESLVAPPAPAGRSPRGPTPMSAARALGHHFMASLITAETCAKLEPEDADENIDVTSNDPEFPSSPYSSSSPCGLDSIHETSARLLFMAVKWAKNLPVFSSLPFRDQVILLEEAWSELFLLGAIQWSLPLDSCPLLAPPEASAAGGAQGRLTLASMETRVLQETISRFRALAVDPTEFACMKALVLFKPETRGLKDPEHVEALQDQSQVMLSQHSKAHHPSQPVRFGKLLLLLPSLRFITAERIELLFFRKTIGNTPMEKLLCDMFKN
NR1D1 modulator: Rev-erb alpha (human) modulation. Rev-erbα–FITC-DNA binding, fluorescence polarization, 90 min. activity, % at 10 µM. 370,000 tested, 0.79% active. AID 1259318;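 active = activity above about 14%, limit read from the data; passing the limit was not always enough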;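 also: 0% = DMSO wells with 35 nM protein and 100% = DMSO wells with 750 nM protein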
PKA-R1A activ: activates the PKA-R1A holoenzyme complex; P00514+P68181; PKA-R1A dissociation, Cy5-IP20 fluorescence polarization; scaled: DMSO 0%, 113 µM cGMP 100%; activation, % at 11.4 µM; 340,000 tested, 0.083% active; AID 504707;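 active = percent activation above the mean of all tested compounds plus 3 SD, cut at about 19% in these data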;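 also: higher means more PKAc released from R1A so a rise in polarization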
NR2E3 ag-2: activates human photoreceptor nuclear receptor NR2E3. Q9Y5X4. GST-NR2E3/biotin-RetCOR TR-FRET, 1536-well. inhibition of corepressor binding, % at 4.78 µM. 320,000 tested, 0.12% active. AID 2300;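 active = percent inhibition above the cutoff of mean plus 3 SD of all tested compounds, set per screening campaign, cut at about 20% in these data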;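 also: 0% = DMSO wells and 100% = biotin wells as full block of FRET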
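System: GST-tagged NR2E3 plus biotinylated RetCOR corepressor; Buffer or medium: pH 7.5 Tris-based buffer; Probe or stimulus: RetCOR corepressor, biotinylated, 7 nM; Doses: compound at 4.8 µM, single dose; Schedule: 5 h incubation at 4 °C; Technique: time-resolved FRET; Evaluation: percent inhibition of TR-FRET ratio; Replication: one well per compound, singlicate testing.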
PKA-R2B act: PKA-R2B complex activation; PKA-R2B holoenzyme dissociation, Cy5-IP20 fluorescence polarization; R2B truncated from residue 108, S112A mutant; 0% DMSO only, 100% 113 µM cGMP; AID 504700; 340,000 tested, 0.079% active; activation, % at 11.4 µM;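 active = activation above a cutoff set at the mean over all compounds plus 3 SD, cut at about 18% in these data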;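 also: higher means more holoenzyme dissociation and a rise in polarization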
PG9 binder: PG9 antibody binding by small molecule | TR-FRET gp120-PG9 antibody binding | inhibition, % at 6.7 µM | 360,000 tested, 0.43% active | AID 624416; in the data active = inhibition above about 8.5%
NR1D1 mod conf: confirmation of modulators of human Rev-erb alpha DNA binding; shares compounds with NR1D1 modulator; Rev-erb alpha FITC-DNA binding, fluorescence polarization, 90 min; activation, % at 25 µM; 3,000 tested, 61% active; AID 1259319;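 active = activation at or above a set limit, or at least 3 SD above the negative control mean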;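 also: 0% = 35 nM protein with DMSO and 100% = 750 nM protein high control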
RORg DNA counter: RORgamma DNA-binding activity, dose-response counter-screen | shares compounds with NR1D1 modulator | purified RORgamma protein-FITC-DNA binding, fluorescence polarization | IC50, µM | 910 tested, 8% active;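 active = Compounds whose fitted half-maximal concentration for disrupting protein-DNA binding is below 10 micromolar; the record names Rev-erb in its text, so the target is in doubt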
Starred values were filed as active, the others as inactive; i = inactive; / = not tested or not shown; ! = not active in a repeat.

SMILES | NR2E3 ag-1 | NR1D1 modulator | PKA-R1A activ | NR2E3 ag-2 | PKA-R2B act | PG9 binder | NR1D1 mod conf | others
Cc1ccc(C(=O)N(C)[C@H]2C[C@H]3c4[nH]c5c(-c6ccc7c(c6)OCO7)cccc5c4CCN3C[C@H]2[C@H](C)O)cc1 | / | 9 | / | / | / | / | /
Cc1ccc2sc(NC(=O)CSc3nc(C)cc(C)c3C#N)nc2c1 | -123 | 29* | -6 | -1 | 2 | 5 | 6
COc1ccc(C(=O)Nc2ccccc2C(=O)Nc2ccccc2)cc1 | -65 | 68* | -8 | / | -5 | -1 | 45* | RORg DNA counter=>40
CCOC(=O)c1c(NC(=O)C2CCCN(S(=O)(=O)c3ccccc3)C2)sc2c1CCCC2 (configuration not stated) | -4 | 24* | -1 | -3 | -4 | 3 | 103* | RORg DNA counter=>40
CCOC(=O)c1cc(-c2cccc(C(F)(F)F)c2)nc2nc(SC)[nH]c(=O)c12 | -32 | 2 | 3 | 3 | 1 | -1 | /
CCOC(=O)c1cc2c(ccc3ccccc32)oc1=O | 3 | -4 | -6 | 0 | -7 | 3 | /
Fc1ccc(-n2c(-c3cccs3)nc3nc4ccccc4nc32)cc1 | -7 | 75* | -9 | 2 | -7 | 1 | 59* | RORg DNA counter=>40
O=C(N=c1ccn(-c2nc3ccccc3nc2NS(=O)(=O)c2ccccc2)cc1)c1cccs1 | -5 | 174* | 4 | 4 | 5 | 2 | 145* | RORg DNA counter=>40
Cc1c(/C(O)=C2\C(=O)C(=O)N(CCN(C)C)C2c2cccs2)cnn1-c1ccccc1 (configuration not stated) | -10 | 19* | -6 | 4 | 12 | 7 | 27*
COC(CNC(=O)c1ccc2c(=O)n(Cc3ccc4c(c3)OCO4)c(=S)[nH]c2c1)OC | -18 | 3 | 4 | / | -3 | -4 | /
COCCCOc1cc(C[C@@H](C[C@H](N)[C@@H](O)C[C@H](C(=O)NCC(C)(C)C(N)=O)C(C)C)C(C)C)ccc1OC | / | -4 | / | / | / | / | /
CC(NC(=S)NC1CCCCC1)c1ccc(C(C)(C)C)cc1 (configuration not stated) | 17 | 3 | 0 | -1 | -10 | 2 | /
C#CCNC(=O)C[C@H]1C[C@@]2(C(=O)OC)C(=C[C@H](C(C)C)O[C@@H]2C2CC2)N(CCCCCCCC)C1=O | / | 2 | / | / | / | / | /
C=CS(=O)(=O)N(Cc1ccc(F)cc1)C(=C)C(=O)OC | / | -8 | / | / | / | / | /
COc1ccc(OC)c(NC(=O)c2[nH]c(C)c(C(C)=O)c2C)c1 | -19 | 31* | -4 | -2 | -6 | -1 | 22*
COc1cccc2c1C(=O)c1c(O)c3c(c(O)c1C2=O)C[C@@](O)(C(C)=O)C[C@@H]3O[C@H]1C[C@H](N)[C@H](O)[C@H](C)O1 | -86 | 28*! | -11 | / | 10 | -13 | -1
Cn1c(O)c(N=NC(=S)Nc2ccccc2F)c2cc(S(=O)(=O)N3CCOCC3)ccc21 | -12 | -2 | -2 | / | -2 | -1 | /
C=CCN1[C@H](CC(C)C)COc2cc(F)ccc2S1(=O)=O | / | 13 | / | / | / | / | /
N#CC(=C(O)CN1CCN(c2ccccc2F)CC1)c1nc(-c2ccc(Cl)cc2)cs1 | 29 | 5 | -4 | / | 3 | -1 | /
Cc1ccc(-c2oc3ncnc(N)c3c2-c2ccc(C)cc2)cc1 | -12 | 20* | 4 | 0 | 12 | 6 | 8
CN1c2ccccc2C(=O)/C(=C\Nc2ccc(F)cc2)S1(=O)=O | 5 | 2 | -2 | 2 | -6 | 0 | /
Cn1c(=O)c(Nc2ccc(Cl)cc2)c2c3c(cccc31)C(=O)c1ccccc1-2 | / | 24* | / | 2 | / | -1 | 12
COC(=O)Cn1c(=NC(=O)c2nc3ccccc3s2)sc2cc(S(C)(=O)=O)ccc21 | / | 78* | / | 0 | / | -2 | 59* | RORg DNA counter=1*
CCOC(=O)c1sc(NC(=O)c2ccc(Cl)s2)cc1C | -76 | 16* | -1 | 3 | -22 | 1 | 12*
CCCN=C(C)c1c(-c2ccccc2)[nH]n(-c2nc3ccccc3s2)c1=O | -31 | 58* | -2 | -2 | 12 | -1 | 40* | RORg DNA counter=8.5*
CCn1c2ccccc2c2cc(NC(=O)CSc3nnc(-c4cccc(Cl)c4)o3)ccc21 | -11 | 32* | 2 | -1 | 3 | 2 | 11
